# Measured values collected from several papers.
# Protocols differ between the studies behind these lines.
# Target: Ephrin type-A receptor 8 (EPHA8, Homo sapiens, UniProt P29322)
# Sequence (P29322 1-1005, as in one of the studies): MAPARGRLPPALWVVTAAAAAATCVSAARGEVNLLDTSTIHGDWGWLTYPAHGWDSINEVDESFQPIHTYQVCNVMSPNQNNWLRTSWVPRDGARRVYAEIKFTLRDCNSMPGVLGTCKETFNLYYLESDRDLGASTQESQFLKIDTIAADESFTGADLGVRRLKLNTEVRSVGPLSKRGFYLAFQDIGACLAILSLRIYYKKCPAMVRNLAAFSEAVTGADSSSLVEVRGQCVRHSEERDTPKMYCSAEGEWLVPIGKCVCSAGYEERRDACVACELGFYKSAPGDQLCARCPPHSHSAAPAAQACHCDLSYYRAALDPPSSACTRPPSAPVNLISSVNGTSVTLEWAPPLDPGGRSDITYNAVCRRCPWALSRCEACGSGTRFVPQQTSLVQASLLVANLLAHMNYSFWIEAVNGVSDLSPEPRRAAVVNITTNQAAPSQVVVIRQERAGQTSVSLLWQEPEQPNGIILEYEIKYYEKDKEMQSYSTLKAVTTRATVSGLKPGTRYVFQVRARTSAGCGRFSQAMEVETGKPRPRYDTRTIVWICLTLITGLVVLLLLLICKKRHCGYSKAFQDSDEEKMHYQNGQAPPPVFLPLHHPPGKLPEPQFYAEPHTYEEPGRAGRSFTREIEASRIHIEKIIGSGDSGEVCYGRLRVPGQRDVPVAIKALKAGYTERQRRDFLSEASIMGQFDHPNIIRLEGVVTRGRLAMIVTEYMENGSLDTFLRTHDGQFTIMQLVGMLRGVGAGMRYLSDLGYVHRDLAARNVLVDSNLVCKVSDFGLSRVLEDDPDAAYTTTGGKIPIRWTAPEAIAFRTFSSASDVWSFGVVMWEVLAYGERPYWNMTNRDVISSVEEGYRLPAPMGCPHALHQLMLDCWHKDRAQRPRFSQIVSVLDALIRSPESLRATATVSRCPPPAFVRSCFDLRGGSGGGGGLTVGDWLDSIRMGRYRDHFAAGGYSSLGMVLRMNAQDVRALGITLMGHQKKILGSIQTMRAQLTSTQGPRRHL
SMILES,test,conditions,remaining binding [%]
COc1cc(-c2cn(C3CCc4c(F)cccc4N(CC(F)(F)F)C3=O)nn2)ccc1-n1cnc(C)c1 (centres unmarked),"cell-free assay, competition with immobilised ligand",1 µM,100
CN(C)c1ncc(F)c(-c2cnn3ncccc23)n1,binding,1 µM,100
COc1ncc2cc3ccccc3nc2c1C#N,"cell-free assay, competition with immobilised ligand",5 µM,94
C[C@@H]1CN(c2cc(-c3n[nH]c4ccc(OC5(C)CC5)cc34)ncn2)C[C@H](C)O1,"cell-free assay, competition with immobilised ligand",0.1 µM,82
Nc1ncc2c(n1)-c1c([nH]c3ccc(C#CC4CC4)cc13)CCCC2,"binding, competition with immobilised ligand",1 µM,89
C=CC(=O)N1CCC(C(=O)NCC(=O)N2CCN(c3nc(-c4cnc(N)nc4C(F)F)nc(N4CCOCC4)n3)CC2)CC1,"binding, competition with immobilised ligand",1 µM,100
O=c1nc(-c2ccccn2)sc2ccccc12,"cell-free assay, competition with immobilised ligand",1 µM,78
N[C@@H]1CCN(c2nccc(-c3cnn4ncccc34)n2)C1,binding,1 µM,100
O=C(c1ccc(Nc2ncc(Cl)c(-c3cc4ccccc4s3)n2)cc1)N1CCC(N2CCCC2)CC1,"binding, competition with immobilised ligand",1 µM,83
CNC(=O)[C@@H]1CC[C@@H](n2c(-c3ccc4cnccc4c3)nc3ccc(C(=O)NCc4cccc(C(N)=O)c4)cc32)C1,"binding, competition with immobilised ligand",1 µM,91
COc1ccnn2ncc(-c3ccnc(N(C)C)n3)c12,binding,1 µM,100
COc1cnc(Nc2cccc(S(N)(=O)=O)c2)nc1N1CCN(c2ccccc2)C(=O)C1,"binding, competition with immobilised ligand",1 µM,100
O=C(c1ccc(Nc2nccc(-c3cc4ccccc4s3)n2)cc1)N1CCC(N2CCCC2)CC1,"binding, competition with immobilised ligand",1 µM,100
CCOCCn1cc(C(=O)Nc2ccc(-n3nc(-c4cccnc4)cc3C(F)(F)F)cn2)ccc1=O,"cell-free assay, competition with immobilised ligand",1 µM,84
F[C@@H]1CCN(c2nccc(-c3cnn4ncccc34)n2)C1,binding,1 µM,92
Cc1nc(C2CCN(C(=O)c3ccc(OC(F)(F)F)cc3N)CC2)c2ncc(N3CCN(C)CC3)cc2n1,"cell-free assay, competition with immobilised ligand",1 µM,98
O=C(c1ccc(Nc2ncc(Cl)c(-c3ccc(Cl)s3)n2)cc1)N1CCC(N2CCCC2)CC1,"binding, competition with immobilised ligand",1 µM,91
CCOC(=O)c1cc2cc(-c3cc(C(=O)NCc4ccc(C(=O)O)cc4)nn3C)ccc2[nH]1,"cell-free assay, competition with immobilised ligand",0.1 µM,100
c1cnn2ncc(-c3ccnc(N4CCC45COC5)n3)c2c1,binding,1 µM,89
O=C(Nc1c[nH]nc1C(=O)NC1CCNCC1)c1cc(F)cc(F)c1,"binding, competition with immobilised ligand",1 µM,100
